Reference: PMC7114156 (Antiviral Research, 2009)

Columns and labels:
[1] = tested on: adenovirus type 5; experiment: Adenovirus assay: adenovirus-5 replication in HFF cells, viral DNA by qPCR; type: cell-based; settings: read-out: EC50, adenovirus replication; data not shown
[2] = tested on: W12-20850 cells; experiment: Growth of W12-20850 cells, MTS; type: cell-based, human; settings: read-out: EC50, inhibition of growth of W12 cells; data not shown
Procedure, shortened: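 For the time course, test compound was added at time zero to cells growing in 96-well plates. Growth was followed as rate of MTS reduction over 3 days from day zero, with untreated controls alongside.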

[3] = tested on: episomal HPV-16 DNA; experiment: Hybrid capture assay for HPV16 DNA in W12-20850 cells; type: cell-based; settings: read-out: EC50, reduction of HPV DNA; W12 cells; data not shown
Procedure, shortened: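 W12-20850 cells seeded at 7.5 × 10^3/well onto compound (100 to 0.001 μM), 4 days at 37 °C, 5% CO2. MTS growth read, then same cells lysed in 0.2N NaOH/1% Igepal. Episomal HPV-16 DNA measured by hybrid capture: 90 °C 6.5 min, 42 °C overnight, anti-digoxigenin HRP, chemiluminescence. HPV DNA/MTS ratio expressed as % of untreated control. Fit to modified Hill equation.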

[4] = tested on: MT4 cells; experiment: Apoptosis assay; type: cell-based, human; settings: MT4, 20 h exposure
Procedure, shortened: (§1)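 Apoptosis read as cytoplasmic histone-associated DNA fragments with a Cell Death Detection ELISA kit. Exposure was 20 h for IM9 and MT4 and 40 h for W12 and U937. A405 was read kinetically at 30 °C, and the rate per hour came from linear regression of the linear portion. A Fas-activating antibody was the positive control.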

[5] = tested on: IM9 cells; experiment: Growth of IM9 cell line; type: cell-based, human; settings: read-out: EC50, growth of IM9 cells; data not shown
[6] = tested on: MT4 cells; experiment: Growth of MT4 cell line; type: cell-based, human; settings: read-out: EC50, growth of MT4 cells; data not shown
[7] = tested on: U937 cells; experiment: Apoptosis assay; type: cell-based, human; settings: U937, 40 h exposure
Procedure, shortened: as §1

[8] = tested on: IM9 cells; experiment: Apoptosis assay; type: cell-based, human; settings: IM9, 20 h exposure
Procedure, shortened: as §1

[9] = tested on: W12 cells; experiment: Apoptosis assay; type: cell-based, human; settings: W12, 40 h exposure
Procedure, shortened: as §1

O=C(N[C@H]1CCCc2c1[nH]c1ccc(Cl)cc21)c1ccccn1 [GSK984]
EC50 [1]: > 10 µM | EC50 [2]: 17 ± 3.6 µM | EC50 [3]: 6.9 ± 0.68 µM | Apoptosis [4]: did not induce apoptosis | EC50 [5]: 13 µM | EC50 [6]: 35 µM | Apoptosis [7]: did not induce apoptosis | Apoptosis [8]: did not induce apoptosis | Apoptosis [9]: did not induce apoptosis
